Legend:
D(4) dopamine receptor = molecular target: T1, D(4) dopamine receptor (Homo sapiens, UniProt P21917); assay: Displacement of [3H]-Spiperone from human recombinant dopamine D4 receptor expressed in CHOK1 cells; format: cell-based, CHO-K1
T1 sequence (P21917 whole entry): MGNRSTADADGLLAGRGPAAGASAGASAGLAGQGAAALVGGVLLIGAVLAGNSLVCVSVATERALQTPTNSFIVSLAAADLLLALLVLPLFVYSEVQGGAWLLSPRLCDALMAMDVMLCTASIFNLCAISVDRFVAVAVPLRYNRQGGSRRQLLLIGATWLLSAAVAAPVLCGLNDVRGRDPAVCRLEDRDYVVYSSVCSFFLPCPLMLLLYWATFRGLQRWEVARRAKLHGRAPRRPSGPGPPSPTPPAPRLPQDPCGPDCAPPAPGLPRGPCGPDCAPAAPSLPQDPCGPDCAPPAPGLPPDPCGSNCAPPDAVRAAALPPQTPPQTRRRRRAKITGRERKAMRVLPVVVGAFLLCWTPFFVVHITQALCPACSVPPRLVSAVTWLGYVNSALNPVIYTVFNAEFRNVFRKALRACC
Procedure, shortened: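 Radioligand binding at human D4 receptor using [3H]-spiperone, run as a contract assay in duplicate. IC50 and Ki were derived from concentration–response data. Single-point values are % inhibition of specific binding at 10 µM test compound.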

D(2) dopamine receptor [1] = molecular target: T2, D(2) dopamine receptor (Homo sapiens, UniProt P14416); assay: Displacement of [3H]-Spiperone from human recombinant dopamine D2S receptor expressed in CHO cells at 10 uM relative to control; format: cell-based
T2 sequence (P14416 whole entry): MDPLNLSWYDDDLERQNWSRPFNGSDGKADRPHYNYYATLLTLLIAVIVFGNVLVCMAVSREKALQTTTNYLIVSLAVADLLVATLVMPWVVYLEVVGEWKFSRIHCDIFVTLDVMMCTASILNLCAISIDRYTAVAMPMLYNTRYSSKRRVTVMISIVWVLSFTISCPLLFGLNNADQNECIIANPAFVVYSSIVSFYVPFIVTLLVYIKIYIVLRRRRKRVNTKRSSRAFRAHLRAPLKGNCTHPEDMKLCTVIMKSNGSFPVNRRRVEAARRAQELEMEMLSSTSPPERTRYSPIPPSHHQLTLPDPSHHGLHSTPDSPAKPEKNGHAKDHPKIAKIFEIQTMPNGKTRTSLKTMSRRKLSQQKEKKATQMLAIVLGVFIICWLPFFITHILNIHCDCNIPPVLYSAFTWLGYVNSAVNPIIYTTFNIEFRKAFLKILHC
Procedure, shortened: (§1)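 Off-target dopamine receptor radioligand binding (D1, D2L, D2S, D3, D5), run as a contract assay. Test compound at a single concentration of 10 µM, reported as % inhibition of specific binding, measured in duplicate.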

[2] = Fraction unbound in human plasma by equilibrium dialysis method; format: ADME, cell-free
Plasma = assay: Fraction unbound in rat plasma by equilibrium dialysis method; format: ADME, cell-free
Liver microsome [3] = assay: Drug metabolism in human liver microsomes assessed as (S)-2-((6-chloropyridin-2-yloxy)methyl)morpholine formation in presence of NADPH; format: ADME
Liver microsome [4] = assay: Drug metabolism in rat liver microsomes assessed as oxidative dealkylated metabolite formation in presence of NADPH; format: ADME
Liver microsome [5] = assay: Metabolic stability in human liver microsomes in absence of NADPH; format: ADME
Liver microsome [6] = assay: Metabolic stability in rat liver microsomes in absence of NADPH; format: ADME
Homo sapiens [7] = species on record: Homo sapiens; assay: Selectivity ratio of Ki for human recombinant dopamine D2S receptor to Ki for human recombinant dopamine D4 receptor
Homo sapiens [8] = species on record: Homo sapiens; assay: Selectivity ratio of Ki for human recombinant dopamine D5 receptor to Ki for human recombinant dopamine D4 receptor
D(1A) dopamine receptor [9] = molecular target: T3, D(1A) dopamine receptor (Homo sapiens, UniProt P21728); assay: Displacement of [3H]-SCH-23390 from human recombinant dopamine D1 receptor expressed in CHO cells; format: cell-based
T3 sequence (P21728 whole entry): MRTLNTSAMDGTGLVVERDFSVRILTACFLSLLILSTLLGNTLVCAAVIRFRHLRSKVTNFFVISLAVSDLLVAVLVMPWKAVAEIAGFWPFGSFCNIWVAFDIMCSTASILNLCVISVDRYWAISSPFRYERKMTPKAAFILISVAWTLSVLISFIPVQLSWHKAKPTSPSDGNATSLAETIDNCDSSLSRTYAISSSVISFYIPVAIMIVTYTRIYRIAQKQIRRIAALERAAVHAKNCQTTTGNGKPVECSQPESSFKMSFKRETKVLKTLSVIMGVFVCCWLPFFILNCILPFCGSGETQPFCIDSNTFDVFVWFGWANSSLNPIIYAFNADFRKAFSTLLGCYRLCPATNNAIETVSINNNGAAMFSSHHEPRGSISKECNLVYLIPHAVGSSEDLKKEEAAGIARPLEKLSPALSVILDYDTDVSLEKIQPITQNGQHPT

D(2) dopamine receptor [10] = molecular target: T2, D(2) dopamine receptor; assay: Displacement of [3H]-Spiperone from human recombinant dopamine D2L receptor expressed in CHO cells; format: cell-based
D(2) dopamine receptor [11] = molecular target: T2, D(2) dopamine receptor; assay: Displacement of [3H]-Spiperone from human recombinant dopamine D2S receptor expressed in CHO cells; format: cell-based
D(3) dopamine receptor [12] = molecular target: T4, D(3) dopamine receptor (Homo sapiens, UniProt P35462); assay: Displacement of [3H]-Spiperone from human recombinant dopamine D3 receptor expressed in CHO cells; format: cell-based
T4 sequence (P35462 whole entry): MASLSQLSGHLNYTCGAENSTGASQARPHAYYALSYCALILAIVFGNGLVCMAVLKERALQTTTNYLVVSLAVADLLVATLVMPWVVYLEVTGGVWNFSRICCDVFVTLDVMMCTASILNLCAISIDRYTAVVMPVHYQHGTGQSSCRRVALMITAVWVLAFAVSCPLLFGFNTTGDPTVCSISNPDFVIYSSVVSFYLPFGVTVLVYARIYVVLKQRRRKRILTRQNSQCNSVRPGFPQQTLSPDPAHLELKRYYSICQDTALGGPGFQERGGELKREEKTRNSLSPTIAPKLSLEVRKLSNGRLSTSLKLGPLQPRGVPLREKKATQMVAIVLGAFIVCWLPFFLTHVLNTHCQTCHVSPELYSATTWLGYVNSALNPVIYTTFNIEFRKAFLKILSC

D(1B) dopamine receptor [13] = molecular target: T5, D(1B) dopamine receptor (Homo sapiens, UniProt P21918); assay: Displacement of [3H]-SCH-23390 from human recombinant dopamine D5 receptor expressed in CHO cells; format: cell-based
T5 sequence (P21918 whole entry): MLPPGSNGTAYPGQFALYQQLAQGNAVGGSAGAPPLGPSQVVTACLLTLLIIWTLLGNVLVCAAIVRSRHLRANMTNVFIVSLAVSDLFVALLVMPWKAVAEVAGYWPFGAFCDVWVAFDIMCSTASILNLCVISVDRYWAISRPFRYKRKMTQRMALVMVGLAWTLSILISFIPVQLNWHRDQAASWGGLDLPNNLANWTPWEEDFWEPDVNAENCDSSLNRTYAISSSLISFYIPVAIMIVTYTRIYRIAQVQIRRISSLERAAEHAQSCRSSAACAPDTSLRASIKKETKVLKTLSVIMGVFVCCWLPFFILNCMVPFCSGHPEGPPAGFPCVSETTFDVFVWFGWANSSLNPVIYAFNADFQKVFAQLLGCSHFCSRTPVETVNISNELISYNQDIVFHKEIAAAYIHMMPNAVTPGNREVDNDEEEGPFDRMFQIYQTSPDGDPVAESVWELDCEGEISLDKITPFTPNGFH

Homo sapiens [14] = species on record: Homo sapiens; assay: Selectivity ratio of Ki for human recombinant dopamine D1 receptor to Ki for human recombinant dopamine D4 receptor
Homo sapiens [15] = species on record: Homo sapiens; assay: Selectivity ratio of Ki for human recombinant dopamine D2L receptor to Ki for human recombinant dopamine D4 receptor
[16] = molecular target: Dopamine receptors; D3 & D4 (Homo sapiens) (UniProt P35462+P21917); assay: Selectivity ratio of Ki for human recombinant dopamine D3 receptor to Ki for human recombinant dopamine D4 receptor
Chain of Dopamine receptors; D3 & D4 (Homo sapiens) (P35462 whole entry, looked up, one chain of several): as the sequence (P35462 whole entry) above

D(1A) dopamine receptor [17] = molecular target: T3, D(1A) dopamine receptor; conditions: CHO, 1 uM
D(2) dopamine receptor [18] = molecular target: T2, D(2) dopamine receptor; conditions: CHO, 1 uM
D(2) dopamine receptor [19] = molecular target: T2, D(2) dopamine receptor; conditions: CHO, 1 uM; remark: listed apart in the source
D(3) dopamine receptor [20] = molecular target: T4, D(3) dopamine receptor; conditions: CHO, 1 uM
D(1B) dopamine receptor [21] = molecular target: T5, D(1B) dopamine receptor; conditions: CHO, 1 uM
[22] = Plasma concentration in rat at 0.25 mg/kg, iv administered through cassette dosing at 0.25 hrs; format: ADME, organism-based
[23] = Drug uptake in rat brain at 0.25 mg/kg, iv administered through cassette dosing at 0.25 hrs; format: ADME, organism-based; conditions: read-out: Drug uptake
[24] = Ratio of drug level in brain to plasma in rat at 0.25 mg/kg, iv administered through cassette dosing at 0.25 hrs; format: ADME, organism-based
Liver microsome [25] = assay: Drug level in human liver microsomes treated with (S)-2-((6-chloropyridin-2-yloxy)methyl)-4-((6-fluoro-1H-indol-3-yl)methyl)morpholine in presence of NADPH; format: ADME
Procedure, shortened: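 Human liver microsomes incubated with compound plus NADPH, alongside a matched no-NADPH incubation; samples profiled for remaining parent and for metabolites formed.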

D(2) dopamine receptor [26] = molecular target: T2, D(2) dopamine receptor; assay: Displacement of [3H]-Spiperone from human recombinant dopamine D2L receptor expressed in CHO cells at 10 uM relative to control; format: cell-based; procedure, shortened: as §1
D(1A) dopamine receptor [27] = molecular target: T3, D(1A) dopamine receptor; assay: Displacement of [3H]-SCH-23390 from human recombinant dopamine D1 receptor expressed in CHO cells at 10 uM relative to control; format: cell-based; procedure, shortened: as §1
D(3) dopamine receptor [28] = molecular target: T4, D(3) dopamine receptor; assay: Displacement of [3H]-Spiperone from human recombinant dopamine D3 receptor expressed in CHO cells at 10 uM relative to control; format: cell-based; procedure, shortened: as §1
D(1B) dopamine receptor [29] = molecular target: T5, D(1B) dopamine receptor; assay: Displacement of [3H]-SCH-23390 from human recombinant dopamine D5 receptor expressed in CHO cells at 10 uM relative to control; format: cell-based; procedure, shortened: as §1

SMILES | IC50 (D(4) dopamine receptor) [nM] | Ki (D(4) dopamine receptor) [nM] | inhibition (D(2) dopamine receptor [1]) [%] | Fu [2] | Fu (Plasma) | Ratio Ki (Homo sapiens [7]) | Ratio Ki (Homo sapiens [8]) | Ki (D(1A) dopamine receptor [9]) [nM] | Ki (D(2) dopamine receptor [10]) [nM] | Ki (D(2) dopamine receptor [11]) [nM] | Ki (D(3) dopamine receptor [12]) [nM] | Ki (D(1B) dopamine receptor [13]) [nM] | Ratio Ki (Homo sapiens [14]) | Ratio Ki (Homo sapiens [15]) | Ratio Ki [16] | concentration at 0.25 h [22] [ng/mL] | concentration at 0.25 h [23] [ng/g] | Kp [24] | also measured
Fc1ccc2c(CN3CCO[C@H](COc4cccc(Cl)n4)C3)c[nH]c2c1 | 11.9 | 3.3 | < 50 | 0.015 | 0.016 | > 1000 | > 1000 | > 10000 | > 10000 | > 10000 | > 10000 | > 10000 | > 1000 | > 1000 | > 1000 |  |  |  | Drug metabolism (Liver microsome [3]): metabolite_detected; Drug metabolism (Liver microsome [4]): metabolite_detected; Stability (Liver microsome [5]): Stable; Stability (Liver microsome [6]): Stable; inhibition (D(1A) dopamine receptor [17]): < 10%; inhibition (D(2) dopamine receptor [18]): < 10%; inhibition (D(2) dopamine receptor [19]): < 10%; inhibition (D(3) dopamine receptor [20]): < 10%; inhibition (D(1B) dopamine receptor [21]): < 10%
Cn1ncc2cc(CN3CCO[C@H](COc4ccccc4)C3)ccc21 | 170 | 47 |  | 0.039 | 0.074 |  |  |  |  |  |  |  |  |  |  | 37.3 | 83.1 | 2.23 | 
Clc1cccc(OC[C@@H]2CNCCO2)n1 |  |  |  |  |  |  |  |  |  |  |  |  |  |  |  |  |  |  | Drug metabolism (Liver microsome [25]): metabolite_detected
Cc1ccc(CN2CCO[C@H](CSc3ccccc3)C2)cc1C | 27 | 7.4 | < 50 | 0.001 | 0.004 | > 1000 | > 1000 | > 10000 | > 10000 | > 10000 | > 10000 | > 10000 | > 1000 | > 1000 | > 1000 | 23.1 | 132 | 5.73 | 
Clc1ccc(CN2CCO[C@H](CSc3ccccc3)C2)cc1 | 34 | 9.4 | < 50 | 0.008 | 0.005 | > 1000 | > 1000 | > 10000 | > 10000 | > 10000 | > 10000 | > 10000 | > 1000 | > 1000 | > 1000 | 26.1 | 131 | 5.03 | 
COc1ccc(CN2CCO[C@H](COc3ccccc3)C2)cc1F | 56 | 14.3 | 76 | 0.031 | 0.037 |  |  |  |  |  |  |  |  |  |  | 14.7 | 108 | 7.38 | inhibition (D(2) dopamine receptor [26]): 78%; inhibition (D(1A) dopamine receptor [27]): < 50%; inhibition (D(3) dopamine receptor [28]): < 50%; inhibition (D(1B) dopamine receptor [29]): < 50%
Clc1ccc(CN2CCO[C@H](COc3ccccc3)C2)cc1 | 150 | 42 |  | 0.007 | 0.007 |  |  |  |  |  |  |  |  |  |  | 42.5 | 197 | 4.62 | 
Clc1ccc2c(CN3CCO[C@H](COc4ccccc4)C3)c[nH]c2c1 | 8 | 2.2 | 93 | 0.006 | 0.01 |  |  |  |  |  |  |  |  |  |  | 74.8 | 246 | 3.29 | inhibition (D(2) dopamine receptor [26]): 94%; inhibition (D(1A) dopamine receptor [27]): < 50%; inhibition (D(3) dopamine receptor [28]): 70%; inhibition (D(1B) dopamine receptor [29]): < 50%

Reference: ChEMBL document CHEMBL3792377, “Synthesis and characterization of a series of chiral alkoxymethyl morpholine analogs as dopamine receptor 4 (D4R) antagonists” (Bioorg Med Chem Lett, 2016)
